A selection: hits, their analogues and other compounds. The true share with any hit is near 2.9%.
APOBEC3G inh – inhibitors of human APOBEC3G DNA deaminase. Q9HC16. recombinant A3G, ssDNA deamination FAM/TAMRA fluorescence. inhibition, % at 20 µM. actives 0.28% (n = 330,000). AID 493012;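 active means inhibition of at least 40% at 20 µM, with no more than 30% in the related APOBEC3A deaminase screen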;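 further: plate controls were DMSO wells with A3G for no effect and wells lacking A3G enzyme for full effect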
Target sequence (Q9HC16 whole entry, looked up): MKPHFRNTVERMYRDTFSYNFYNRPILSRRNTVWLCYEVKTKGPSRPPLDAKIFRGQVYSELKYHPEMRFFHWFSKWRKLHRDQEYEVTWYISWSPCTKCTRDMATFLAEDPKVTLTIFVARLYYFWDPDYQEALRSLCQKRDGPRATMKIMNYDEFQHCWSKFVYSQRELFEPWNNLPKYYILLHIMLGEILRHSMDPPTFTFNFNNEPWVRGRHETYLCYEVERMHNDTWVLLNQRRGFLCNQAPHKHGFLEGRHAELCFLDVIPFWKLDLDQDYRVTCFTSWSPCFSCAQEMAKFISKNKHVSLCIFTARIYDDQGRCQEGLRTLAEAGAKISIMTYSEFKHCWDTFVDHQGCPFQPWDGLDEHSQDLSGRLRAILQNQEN
HCV core dimer – blocks dimerization of HCV core protein; TR-FRET GST/Flag-core106 dimerization, 1536-well; inhibition, % at 5 µM; actives 0.33% (n = 300,000); AID 1899;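 active means inhibition above the mean of all tested compounds plus 3 SD, set per screening campaign, cut at about 45% in these data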
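System: GST-tagged and Flag-tagged HCV core protein residues 1-106 / Input: core106 proteins, GST 13.5 nM and Flag 17 nM / Buffer or medium: KF-containing HEPES buffer, pH 7.45, DTT, CHAPS, BSA / Probe or stimulus: Eu-anti-GST and XL665-anti-Flag labelled anti-tag antibodies / Schedule: 4 h, 22.5 °C incubation / Technique: TR-FRET 671 and 617 nm emission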
NS3 helicase inh – inhibitors of Hepatitis C virus NS3 helicase; actives 0.56% (n = 290,000); NS3 helicase DNA unwinding, Cy5 molecular beacon fluorescence; AID 1800; inhibition, % at 10.9 µM;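 active means inhibition above the mean of all tested compounds plus 3 SD, set per campaign, cut at about 35% in these data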;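 further: 0% = DMSO wells and 100% = thioflavine S control wells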
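Material: hepatitis C virus NS3 helicase domain fragment enzyme; measured by: Cy5 fluorescence, 0 and 60 min reads; control set: DMSO and thioflavine S; incubation: 60 min unwinding reaction at 25 °C after ATP addition; read-out basis: % inhibition from 60/0 min fluorescence ratio, DMSO 0%, thioflavine S 100%; repeats: singlicate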
PRMT1 FP inh – PRMT1 (human) inhibition, primary screen | recombinant PRMT1, activity-based probe fluorescence polarization | inhibition, % at 2.79 µM | actives 1.3% (n = 370,000) | AID 652257;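 active means inhibition above about 21% made by adding two undisclosed values, limit read from the data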
A3A deaminase – inhibitors of human APOBEC3A DNA deaminase; AID 493011; inhibition, % at 20 µM; recombinant A3A, FAM/TAMRA ssDNA deamination fluorescence; actives 0.41% (n = 330,000);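 active means at least 40% inhibition at 20 µM here, with at most 30% in a related deaminase screen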;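 further: plate controls were A3A with DMSO for no effect and wells lacking A3A enzyme for full effect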
Target sequence (P31941 whole entry, looked up): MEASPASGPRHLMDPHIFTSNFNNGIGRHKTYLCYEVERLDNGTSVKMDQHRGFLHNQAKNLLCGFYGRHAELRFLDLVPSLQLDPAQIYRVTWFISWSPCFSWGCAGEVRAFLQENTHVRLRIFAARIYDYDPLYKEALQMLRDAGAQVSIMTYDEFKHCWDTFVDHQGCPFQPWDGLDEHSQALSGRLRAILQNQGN
ABHD5 PLIN5 PPI – ABHD5-PLIN5 protein interaction inhibition; Q00G26+Q8WTS1; actives 0.78% (n = 360,000); inhibition, % at 4 µM; Split G. princeps luciferase complementation, luminescence, 4 h;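 active means inhibition above the mean inhibition across every tested compound plus 3 SD, cut at about 22% in these data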;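 further: 0% = DMSO only wells and the 100% control is not disclosed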
ABHD5 PLIN5 conf – ABHD5-PLIN5 interaction inhibition, confirmed. shares compounds with ABHD5 PLIN5 PPI. biochemical ABHD5-PLIN5 interaction, luminescence. inhibition, % at 4 µM. actives 67% (n = 2,200). AID 651612; in the data active means inhibition above about 23%;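 further: 0% = DMSO vehicle wells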
HNF4 counter – counter-screen for ABHD5-PLIN5 inhibitors: HNF4 split-luciferase. HNF4 dimerization, luminescence, biochemical. actives 77% (n = 2,200). inhibition, % at 4 µM. AID 651674. shares compounds with ABHD5 PLIN5 PPI;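 active means mean inhibition across replicate wells exceeding the computed hit threshold, cut at about 13% in these data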;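 further: light from luciferase halves that rejoin when HNF4 fusion proteins dimerize; 0% = DMSO only wells and the 100% control is not given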
PRMT1 inh conf – PRMT1 (human) inhibition, FP confirmation | shares compounds with PRMT1 FP inh | recombinant His-PRMT1, activity-based probe fluorescence polarization | inhibition, % at 2.79 µM | actives 42% (n = 3,300) | AID 687036;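 active means mean inhibition across replicates above the hit cutoff derived for the earlier primary screen, cut at about 22% in these data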
* marks the source's active call; other numbers are inactive results; x = no result given.

SMILES	APOBEC3G inh	HCV core dimer	NS3 helicase inh	PRMT1 FP inh	A3A deaminase	ABHD5 PLIN5 PPI	ABHD5 PLIN5 conf	HNF4 counter	PRMT1 inh conf
CC1(C)CC(=O)C(CS(=O)(=O)c2ccccc2)=C(O)C1	-3	3	2	27*	-1	44*	50*	92*	22*
O=C1C2C3C=CC(C4CC34)C2C(=O)N1Cc1ccccc1 (centres undefined)	-3	-4	-10	2	-3	-5	x	x	x
C=CCOc1cccc(/C=C\c2nc(O)c([N+](=O)[O-])c(=O)[nH]2)c1	-8	24	36	2	2	46*	79*	69*	x
Cc1ccc(/C=C2/NC(=O)N(Cc3ccccc3)C2=O)o1	12	-9	23	66*	9	44*	58*	68*	15
CCCCCCCCN1C(=O)[C@H](CC(=O)NCCCN2CCCC2=O)C[C@@]2(C(=O)OC)CC(C)(C)CC=C12	x	x	x	0	x	9	x	x	x
O=S(=O)(NC1=NCCCCC1)c1ccc2sc(NS(=O)(=O)c3ccc4ccccc4c3)nc2c1	-2	4	2	44*	4	47*	9	-35	27*
COc1ccccc1NC(=O)CSC1=NC(=O)C(Cc2ccccc2)C(=O)N1 (centres undefined)	-6	5	0	3	-1	-5	x	x	x
O=C1C(Cl)=C(NCCc2ccccc2)C(=O)c2ccccc21	x	x	x	66*	x	27*	88*	104*	96*
O=C(CCN1CCc2ccccc2C(c2ccccc2)C1)c1ccc2c(c1)OCCO2 (centres undefined)	2	6	-8	38*	2	26*	23*	86*	20
Cc1ccc(SC(CC(=O)c2ccc(C)cc2)C(=O)O)cc1 (centres undefined)	1	9	6	59*	-1	69*	29*	73*	69*
CC(C)(Oc1ccc(CCNC(=O)c2ccc(-c3ccccc3)o2)cc1)C(=O)O	-1	-12	13	-2	-1	-1	x	x	x
COc1ccc(-c2ccc(CCC(=O)O)o2)cc1	4	3	8	58*	12	60*	14	64*	5
CCN(CC)C(=O)C1=C(C)N(Cc2ccc(F)cc2)C(=O)C(CC(=O)NCC2CCCCC2)C1 (centres undefined)	x	x	x	-4	x	-1	x	x	x
COC(=O)COc1ccc(C2Nc3c(Cl)ccc(C(=O)O)c3C3C=CCC32)cc1 (centres undefined)	34	14	23	69*	50	23*	15	28*	29*
COCc1[nH]nc2c1C(c1ccccc1)NC2=O (centres undefined)	x	x	x	0	x	x	x	x	x
CN1\C(=C/C=C/C=C/C=[N+](C)C)C(C)(C)c2ccccc21	x	x	29	33*	x	24*	49*	38*	43*
O=C(/C=C/c1cccs1)c1ccc(NC(=O)c2ccccc2F)cc1	-2	7	-3	-1	-2	8	x	x	x
CCOc1ccc(N2C(=O)CC(Sc3nc(C)cc(C)c3C#N)C2=O)cc1 (centres undefined)	-1	-12	6	6	-4	2	x	x	x
O=C1CCCC(=O)C1CS(=O)(=O)c1ccccc1	-5	-2	0	44*	-3	41*	46*	98*	27*
CCOC1=C2[C@@H](CN(S(=O)(=O)c3ccc(C)cc3)[C@H]2c2cccc3ccccc23)[C@H]2C(=O)N(c3ccccc3)C(=O)[C@H]2C1	x	x	x	-2	x	2	x	x	x
C/C=C(/C)C(=O)O[C@H]1[C@@H](O)c2c(ccc3ccc(=O)oc23)OC1(C)C	-10	2	5	-2	-2	3	x	x	x
CC(C)(C)OC(=O)N1CCC(C(=O)Nc2cccc(C(=O)NCc3ccccc3)c2)CC1	x	x	x	0	x	-3	x	x	x
O=C1C=C(C2OC(CO)C(O)C2O)C(=O)N1 (centres undefined)	x	x	x	70*	x	68*	48*	104*	71*
CC1=CC(=O)C=CC1=Nc1ccc(N(C)C)cc1	x	x	x	67*	x	86*	98*	113*	41*
Cn1c(SCCC#N)nnc1-c1ccc(F)cc1	-7	2	-2	x	-1	5	x	x	x
SMILES	APOBEC3G inh	HCV core dimer	NS3 helicase inh	PRMT1 FP inh	A3A deaminase	ABHD5 PLIN5 PPI	ABHD5 PLIN5 conf	HNF4 counter	PRMT1 inh conf
O=C(Cn1sc2ccccc2c1=O)Nc1ccccc1	x	x	x	87*	x	64*	81*	116*	89*
O=c1cc(-c2ccc(O)cc2)oc2c(O)c(O)c(O)c(O)c12	1	-36	23	52*	29	34*	-6	14*	16
CCCC(=O)N1CCCC1(C)C(=O)NCc1ccc(F)cc1Cl (centres undefined)	x	x	x	-3	x	-12	x	x	x
CCN1CC(=O)Nc2cc(S(=O)(=O)N3CCOCC3)ccc21	-5	-1	0	-1	0	32*	49*	46*	x
CC(C)Cn1c(N)c(C(=O)COC(=O)CCNS(=O)(=O)c2ccccc2)c(=O)n(C)c1=O	-2	-6	x	-1	1	-7	x	x	x
COc1ccccc1C=CC(=O)C=Cc1ccccc1OC	x	x	x	4	x	32*	72*	45*	x
CC(C)(C)NC(=O)C(c1ccccc1)n1c(=O)c(-c2ccco2)nc2ccccc21 (centres undefined)	x	x	x	26*	x	75*	77*	26*	16
Cc1oc(=O)c(NC(=O)c2cccc(Cl)c2)cc1C(=O)c1ccccc1	-3	5	9	51*	-1	34*	18	100*	24*
